Reference: ChEMBL document CHEMBL2040797, “Synthesis of benzimidazoles bearing oxadiazole nucleus as anticancer agents” (2012)

What was measured:
Assay type in all cases: functional
[1] = system: 786-0; experiment: Growth inhibition of human 786-0 cells at 10 uM after 48 hrs by sulforhodamine B assay; conditions: 786-0, 48 h, read-out: GI
Method in brief: (§1)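 NCI one-dose primary screen at 10 (printed mM) across the 60-line panel. Cells in RPMI 1640 with 5% FBS and 2 mM L-glutamine, plated at 5000–40,000 cells/well and incubated 24 h before dosing. Exposure 48 h at 37 °C, 5% CO2. Adherent cells were fixed with cold TCA, suspension cells fixed after settling. SRB stain, absorbance 515 nm. Reported as percent growth of treated cells relative to control.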

[2] = system: ACHN; experiment: Growth inhibition of human ACHN cells at 10 uM after 48 hrs by sulforhodamine B assay; conditions: read-out: GI; method in brief: as §1
[3] = system: OVCAR-5; experiment: Cytotoxicity against human OVCAR5 cells after 48 hrs by sulforhodamine B assay; conditions: OVCAR-5, 48 h
Method in brief: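 NCI 60-panel screen. Cells were grown in RPMI 1640 with 5% FBS and L-glutamine and plated at 5000–40,000 cells/well according to doubling time. They were preincubated 24 h at 37 °C, 5% CO2, then exposed 48 h to five 10-fold dilutions. Adherent cells were fixed with cold TCA, final 10%; suspension cells were fixed after settling. Cells were stained with 0.4% SRB and read at 515 nm. Tz/C/Ti growth curves gave GI50, TGI and LC50.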

[4] = system: TK-10; experiment: Cytotoxicity against human TK10 cells after 48 hrs by sulforhodamine B assay; conditions: TK-10, 48 h
Method in brief: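 NCI 60 panel five-dose screen. Cells in RPMI 1640 with 5% FBS and 2 mM L-glutamine, plated at 5000–40,000 cells/well and preincubated 24 h. Compounds were tested at five 10-fold concentrations (0.01–100) for 48 h at 37 °C, 5% CO2. Cells were fixed with TCA and stained with SRB, absorbance 515 nm. GI50, TGI and LC50 were taken from % growth curves against time-zero and control.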

[5] = system: HL-60(TB); experiment: Growth inhibition of human HL-60(TB) cells at 10 uM after 48 hrs by sulforhodamine B assay; conditions: HL-60, 48 h, read-out: GI
Method in brief: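 NCI 60-panel primary one-dose screen. Cells are grown in RPMI 1640 with 5% FBS, plated by doubling time and pre-incubated 24 h at 37 °C, 5% CO2. They are exposed for 48 h to a single concentration. Settled suspension cells are fixed, then SRB-stained with absorbance at 515 nm. Output is percent growth of treated cells relative to untreated control, reported as a mean graph.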

[6] = read-out: LC50 (the source's name)

Compound `O=C(CCc1nnc(-c2ccc(Cl)cc2Cl)o1)c1nc2ccccc2[nH]1` has an inhibition of growth at 10 µM [1] of 26.2%, an inhibition of growth at 10 µM [2] of 18.7% and a GI50 [3] of 7.82 µM. For the same compound, the TGI [3] was 100 µM, the CC50 [3, 6] was 100 µM and the GI50 [4] was 16.4 µM. For the same compound, the TGI [4] was 100 µM, the CC50 [4, 6] was 100 µM and the inhibition of growth at 10 µM [5] was 134%.
